In ChEMBL document CHEMBL1121999 (J Med Chem, 1982):
Activity calls are given as the source filed them. The calls are words filed in the database; no cut-off is given here.

How the values were obtained:
[1] = biological target: GABA transporter (Rattus norvegicus) (UniProt P31647+P23978+P31646+P48056); test: In vitro maximal effect for synaptosomal GABA uptake at 100 uM; format: functional
Summary of the method: (§1)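 Rat whole brain minus cerebellum was homogenized at 4 °C in 0.32 M sucrose and spun at 1000g for 10 min, then at 27000g for 20 min to give the P₂ synaptosome pellet. Uptake and transaminase were measured together: 100 μM compound with 25 μM [³H]GABA in Krebs-Ringer phosphate buffer, 10 min at room temperature. Reactions were stopped with 1 mM GABA plus 1 mM succinic acid and centrifuged. Supernatant went onto Dowex 50 and tissue radioactivity was counted. Results are given as % of drug-free control.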

[2] = biological target: GABA-A receptor; anion channel; test: Inhibition of 2 nM [3H]muscimol binding to Gamma-aminobutyric acid (GABA-A) receptor in rat brain crude synaptic membranes; format: cell membranes, Membrane
[3] = species on record: Rattus norvegicus; test: […] effect on [3H]-GABA release from rat cortical synaptosomes at 100 uM (No effect); format: functional; conditions: Brain
[4] = biological target: 4-aminobutyrate aminotransferase, mitochondrial (Rattus norvegicus) (UniProt P50554); test: In vitro inhibition of succinate formation in the synaptosomal Gamma-amino-N-butyrate transaminase assay at 100 uM; format: functional; summary of the method: as §1
Chain of 4-aminobutyrate aminotransferase, mitochondrial (Rattus norvegicus) (P50554 28-500 limits assumed): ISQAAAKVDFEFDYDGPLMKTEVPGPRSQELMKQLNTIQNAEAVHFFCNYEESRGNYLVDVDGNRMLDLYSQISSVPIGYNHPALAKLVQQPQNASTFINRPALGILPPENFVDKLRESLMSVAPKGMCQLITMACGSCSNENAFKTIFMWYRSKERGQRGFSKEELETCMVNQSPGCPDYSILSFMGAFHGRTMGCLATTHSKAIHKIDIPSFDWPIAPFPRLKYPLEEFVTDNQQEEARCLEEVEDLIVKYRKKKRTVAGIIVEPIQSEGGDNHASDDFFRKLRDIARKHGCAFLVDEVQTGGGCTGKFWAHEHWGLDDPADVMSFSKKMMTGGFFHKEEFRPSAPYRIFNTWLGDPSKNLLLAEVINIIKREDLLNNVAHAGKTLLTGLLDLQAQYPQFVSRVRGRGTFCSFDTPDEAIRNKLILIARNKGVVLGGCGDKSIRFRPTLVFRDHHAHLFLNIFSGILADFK

Chain of GABA transporter (Rattus norvegicus) (P31646 whole entry, looked up): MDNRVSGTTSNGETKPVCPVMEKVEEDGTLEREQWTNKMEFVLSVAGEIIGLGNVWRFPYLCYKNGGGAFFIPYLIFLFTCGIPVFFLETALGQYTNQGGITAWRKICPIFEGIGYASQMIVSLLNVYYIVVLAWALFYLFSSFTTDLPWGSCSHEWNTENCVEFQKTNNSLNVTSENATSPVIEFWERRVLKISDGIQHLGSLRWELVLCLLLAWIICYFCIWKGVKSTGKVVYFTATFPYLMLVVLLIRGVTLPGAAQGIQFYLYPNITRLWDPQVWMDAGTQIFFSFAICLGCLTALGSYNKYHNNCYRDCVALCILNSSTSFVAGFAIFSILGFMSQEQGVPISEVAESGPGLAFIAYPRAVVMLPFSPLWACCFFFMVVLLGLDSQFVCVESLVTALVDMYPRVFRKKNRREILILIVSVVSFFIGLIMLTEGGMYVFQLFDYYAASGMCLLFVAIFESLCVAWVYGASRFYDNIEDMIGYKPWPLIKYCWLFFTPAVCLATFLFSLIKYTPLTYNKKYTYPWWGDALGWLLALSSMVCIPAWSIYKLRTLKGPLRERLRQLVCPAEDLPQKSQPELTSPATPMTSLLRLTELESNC
Chain of GABA transporter (Rattus norvegicus) (P31647 whole entry, looked up): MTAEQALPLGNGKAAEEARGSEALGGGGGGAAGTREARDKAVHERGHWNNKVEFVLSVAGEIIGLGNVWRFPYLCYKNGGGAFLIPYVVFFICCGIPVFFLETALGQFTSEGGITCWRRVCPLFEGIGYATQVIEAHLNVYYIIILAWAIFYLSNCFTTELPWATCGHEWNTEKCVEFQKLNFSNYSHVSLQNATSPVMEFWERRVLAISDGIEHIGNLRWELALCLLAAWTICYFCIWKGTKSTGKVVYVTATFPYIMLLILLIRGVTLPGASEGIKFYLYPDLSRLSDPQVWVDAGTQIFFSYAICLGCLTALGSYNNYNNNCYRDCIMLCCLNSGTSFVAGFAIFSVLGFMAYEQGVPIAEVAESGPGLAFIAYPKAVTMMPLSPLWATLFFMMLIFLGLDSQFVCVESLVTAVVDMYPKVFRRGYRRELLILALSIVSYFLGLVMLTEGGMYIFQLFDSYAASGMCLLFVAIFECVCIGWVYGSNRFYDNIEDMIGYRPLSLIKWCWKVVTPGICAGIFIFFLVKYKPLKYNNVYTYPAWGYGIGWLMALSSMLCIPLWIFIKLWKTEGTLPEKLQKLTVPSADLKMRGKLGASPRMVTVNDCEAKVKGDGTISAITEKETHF
Chain of GABA transporter (Rattus norvegicus) (P48056 whole entry, looked up): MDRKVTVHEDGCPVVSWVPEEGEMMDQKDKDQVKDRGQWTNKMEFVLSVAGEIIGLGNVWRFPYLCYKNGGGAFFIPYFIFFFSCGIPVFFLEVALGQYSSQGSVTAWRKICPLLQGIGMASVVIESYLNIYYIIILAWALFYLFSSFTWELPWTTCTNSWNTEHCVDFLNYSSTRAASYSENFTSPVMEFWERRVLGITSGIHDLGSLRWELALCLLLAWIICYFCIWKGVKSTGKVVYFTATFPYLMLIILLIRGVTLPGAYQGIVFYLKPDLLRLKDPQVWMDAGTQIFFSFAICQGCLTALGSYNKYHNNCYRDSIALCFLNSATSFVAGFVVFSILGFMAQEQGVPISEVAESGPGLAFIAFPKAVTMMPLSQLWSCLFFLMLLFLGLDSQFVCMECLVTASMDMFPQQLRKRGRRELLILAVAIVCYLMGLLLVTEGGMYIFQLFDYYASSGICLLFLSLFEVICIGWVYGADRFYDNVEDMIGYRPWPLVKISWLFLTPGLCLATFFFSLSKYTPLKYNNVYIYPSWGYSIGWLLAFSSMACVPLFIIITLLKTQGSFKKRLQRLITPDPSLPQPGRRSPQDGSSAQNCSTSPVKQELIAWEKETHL

Row | Effect [1] [%] | IC50 [2] [µM] | inhibition [4] [%] | SMILES | Activity [3]
1 | 30 | > 20 | 30 | CC1=NS(=O)(=O)c2ccc(CN(C)C)cc2N1 | inactive
2 | 30 | > 20 | 30 | CN1C(=O)Nc2cc(CN)ccc2S1(=O)=O | inactive
3 | 30 | > 20 | 30 | CN(C)Cc1ccc2c(c1)NC(=O)N(C)S2(=O)=O | inactive
4 | 30 | > 20 | 30 | CC1=NS(=O)(=O)c2ccc(CN)cc2N1 | inactive
5 | – | – | 70 | O=C(O)C1CCCNC1 (stereo unspecified) | –
6 | 30 | > 20 | 30 | CC1=NS(=O)(=O)c2c(CN)cccc2N1 | inactive
7 | – | – | 60 | NC(=O)C(=O)O | –
8 | 30 | > 20 | 30 | CN1C(=O)Nc2cccc(CN)c2S1(=O)=O | inactive
